Assay outcomes as filed in PubChem BioAssay.
Compounds with a hit are over-represented: about 2.9% of the library has one in this group of screens.
GSIS activator: primary screen for activators of insulin secretion dependent on glucose, INS-1E cells, GLuc reporter luminescence | actives 0.61% (n = 370,000) | activation, % at 16.6 µM | INS-1E GLuc reporter insulin secretion, 2-3 h;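 active means lowest replicate activation of at least 40%, so every replicate reaches that level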;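 further: 0% = median of neutral control wells and 100% = median of IBMX positive control wells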
Cneo AK release: Cryptococcus neoformans lysis via adenylate kinase release; C. neoformans lysis, adenylate kinase release luminescence, 4 h; normalised: neutral wells 0, clomiphene wells 100; lysis activity, % at 15 µM; actives 0.2% (n = 360,000); AID 651654;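 active means mean lysis activity across replicates of at least 80%, whatever share of replicates individually reach that level; inactive means mean lysis activity below 80%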
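Material: C. neoformans cells; Schedule: 4 h static compound exposure, 37 °C, read 1 h post-reagent; Measured by: adenylate kinase release luminescence; Read-out: signal increase indicating cell lysis; Controls: Clomiphene as positive lysis control.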
PAX8 reporter: lowers PAX8-driven luciferase in RMG-I cells | RMG-I TPO-luciferase reporter, SteadyGlo, 24 h | inhibition, % at 12.6 µM | actives 1.2% (n = 360,000) | AID 652154;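 active means mean replicate inhibition at least 60% with every replicate also reaching 60%; inconclusive means only one of the two criteria is met; inactive means mean below 60% and not all replicates reaching 60%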;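 further: luciferase light reporting Pax8 driven TPO promoter activity; plate controls were median of neutral control wells for no effect and mitoxantrone controls for full effect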
dFosB activator: mouse delta FosB homodimer activation; activation, % at 25 µM; actives 0.99% (n = 340,000); AID 493131; purified delta FosB, TAMRA-CDK5 oligo fluorescence polarization; percent of positive-control signal above neutral wells;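 active means mean activation above about 17%, with every replicate also reaching it, limit read from the data, passing the limit was not always enough; inconclusive means only one of the two conditions met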
Target sequence (P13346 whole entry, looked up): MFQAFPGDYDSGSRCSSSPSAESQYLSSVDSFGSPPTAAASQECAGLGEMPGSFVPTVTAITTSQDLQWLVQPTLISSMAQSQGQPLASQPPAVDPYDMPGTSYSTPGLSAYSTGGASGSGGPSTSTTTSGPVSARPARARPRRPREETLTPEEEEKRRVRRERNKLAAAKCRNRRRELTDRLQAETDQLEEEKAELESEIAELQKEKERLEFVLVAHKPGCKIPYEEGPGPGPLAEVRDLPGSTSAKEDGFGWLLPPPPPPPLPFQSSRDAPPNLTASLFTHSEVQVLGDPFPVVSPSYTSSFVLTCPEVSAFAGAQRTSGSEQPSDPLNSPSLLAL
CDK5 inh: inhibitors of human CDK5/p35 kinase | Recombinant CDK5/p35, ADP-Glo luminescence, 60 min | AID 488839 | actives 0.01% (n = 330,000) | Q00535+Q15078 | inhibition, % at 10 µM;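 active means highest replicate inhibition of at least 50% and at least 75% of replicates reaching 50%; inconclusive means only one of the two criteria met; inactive means both criteria failed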;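 further: plate controls were DMSO neutral control for no effect and GW8510 at 10 µM for full effect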
HIV Env fusion: HIV envelope-mediated fusion inhibition. HeLa-JRFL Env/CEM21 cell fusion, luciferase. inhibition, % at 12.3 µM. actives 1.1% (n = 360,000). AID 651610;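 active means mean replicate inhibition score of at least 50 and every replicate individually at or above 50; inconclusive means only one of the two criteria met; inactive means mean below 50 and not all replicates reaching 50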;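 further: 0% = plate neutral controls and 100% = maraviroc near 300 nM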
An asterisk follows results filed as active; i = inactive; ? = inconclusive; nt = no result shown; [ ] = another dose, or the depositor's remark.

SMILES	GSIS activator	Cneo AK release	PAX8 reporter	dFosB activator	CDK5 inh	HIV Env fusion
COc1ccc(C(=O)NC(=S)Nc2ccc(N3CCCC3)cc2)cc1	-1	nt	-11	-4	1	14
O=C(N[C@@H]1CC[C@H](CCNS(=O)(=O)c2ccc(F)cc2)O[C@@H]1CO)C1CC1	5	-1	-11	nt	nt	59*[16.7 µM]
CCCN(C)C[C@@H]1Oc2cc(/C=C/c3ccccc3)ccc2S(=O)(=O)N([C@@H](C)CO)C[C@@H]1C	-6	3	nt	nt	nt	-5[16.7 µM]
C[C@@H]1CN([C@H](C)CO)C(=O)c2cccc(NS(=O)(=O)c3cccs3)c2O[C@@H]1CN(C)Cc1ccc(C(F)(F)F)cc1	-8	-6	-10	nt	nt	84*[16.7 µM]
Cc1ccc(S(=O)(=O)Nc2ccc3c(c2)C(=O)N([C@@H](C)CO)C[C@@H](C)[C@@H](CN(C)C(=O)Nc2cccc4ccccc24)OCCCC[C@@H](C)O3)cc1	9	2	68*	nt	nt	-41[16.7 µM]
N#Cc1c(NCc2ccccc2)ccnc1NCc1cccnc1	nt	4	19	-11	0	107*
Cc1ccc(CNc2nc(N)c([N+](=O)[O-])c(NCc3ccccc3)n2)cc1	126*	2	3	3	2	5
CCc1ccc(OCC(O)CN2CCC(CN3C(=O)c4cccc5cccc(c45)C3=O)CC2)cc1 (configuration not stated)	-22	nt	-74	3	2	nt
CN(Cc1ccccc1)C(=O)NC1CCCCC1	nt	4	4	-4	-2	-21
C[C@H]1CN([C@@H](C)CO)C(=O)Cc2cc(NC(=O)C3CCCCC3)ccc2O[C@H]1CN(C)Cc1ccc(C(=O)O)cc1	8	9	-7	nt	nt	-1[16.7 µM]
COc1ccc(CN(C)C[C@H]2OCCCC[C@H](C)Oc3ccc(NC(=O)CCC(F)(F)F)cc3C(=O)N([C@@H](C)CO)C[C@H]2C)cc1	-18	-2	-5	nt	nt	-26[16.7 µM]
CCCC(=O)N1CCN(c2ccc(NC(=O)c3ccc([N+](=O)[O-])o3)cc2)CC1	-22	nt	90*	-2	1	i
O=c1[nH][nH]c2c1C(c1ccc(Cl)c(Cl)c1)OC(CCc1ccccc1)C2 (configuration not stated)	56*	nt	18	nt	nt	20
O=C1CN(S(=O)(=O)Cc2ccccc2)C[C@H]2[C@H](c3ccc(C#Cc4ccc(F)cc4)cc3)[C@H](CO)N12	nt	nt	99*	nt	nt	nt
CCN(c1ccccc1)S(=O)(=O)c1ccc(C(=O)Nc2c(C)n(C)n(-c3ccccc3)c2=O)cc1	-17	1	7	-7	1	57*
Cc1cccc(N=CC=C2OC(C)(C)C(C)(C)O2)c1	8	-2	-8	-9	1	2
C[C@@H]1CN([C@H](C)CO)C(=O)c2c(c3ccccc3n2C)-c2ccccc2CO[C@@H]1CN(C)C	10	-2	88*	nt	nt	-4[16.7 µM]
COc1ccc(S(=O)(=O)Nc2ccc3c(c2)C(=O)N([C@H](C)CO)C[C@H](C)[C@@H](CN(C)S(=O)(=O)c2ccc(Cl)cc2)OCCCC[C@H](C)O3)cc1	-6	40	78*	nt	nt	7[16.7 µM]
C[C@H](CO)N1C[C@H](C)[C@H](CN(C)Cc2ccc(C(F)(F)F)cc2)OCc2ccccc2-c2ccccc2C1=O	-22	nt	21	nt	nt	nt
C[C@H]1CN([C@@H](C)CO)C(=O)c2cc(C#CC3(O)CCCC3)cnc2O[C@@H]1CN(C)Cc1cccnc1	1	101*	nt	nt	nt	-16[16.7 µM]
O=C(NCC[C@@H]1CC[C@@H](NC(=O)c2ccc3c(c2)OCO3)[C@H](CO)O1)Nc1cc(F)ccc1F	-25	-4	-17	nt	nt	19[16.7 µM]
O=C(N[C@H]1CC[C@@H](CCNS(=O)(=O)c2ccc(F)cc2)O[C@H]1CO)c1cnccn1	9	1	-8	nt	nt	-1[16.7 µM]
COc1ccc(NC(=O)N(C)C[C@H]2OCCCC[C@@H](C)Oc3ccc(N(C)C)cc3C(=O)N([C@H](C)CO)C[C@H]2C)cc1	-7	112*	5	nt	nt	-9[16.7 µM]
C[C@@H]1CN([C@@H](C)CO)C(=O)c2cc(C3=CCCC3)cnc2O[C@@H]1CN(C)Cc1ccc(C(=O)O)cc1	-13	-4	11	nt	nt	60*[16.7 µM]
COc1ccccc1-c1ccc2n(c1=O)C[C@@H]1[C@@H](CO)[C@H](C(=O)NC3CCC3)N(C(C)=O)[C@H]21	1	-4	-1	nt	nt	nt
COc1ccc(C2=Nn3c(nnc3-c3ccccc3)SC2)cc1OC	11	nt	nt	-6	-1	-24
